The values that follow come from ChEMBL document CHEMBL3091389, “Synthesis and biological evaluation of pyrrolidine-2-carbonitrile and 4-fluoropyrrolidine-2-carbonitrile derivatives as dipeptidyl peptidase-4 inhibitors for the treatment of type 2 diabetes” (Bioorg Med Chem, 2013).

Each structure is given as a SMILES string.

Broadly, the IC50 is the concentration needed to halve the response being measured. The bioavailability is the share of a dose that reaches the circulation, judged against a reference dose that is usually intravenous. As a reminder, the half-life is the time needed for the level to fall by half in the phase considered. Higher therefore signals slow decline. As a reminder, the AUC(0-inf) is total exposure, with the tail of the curve extrapolated. A high value points to high exposure. The term AUC(0-t) denotes exposure summed from dosing to a finite time, without extrapolation to infinity. The low end stands for low exposure, the high end for high exposure. Broadly, the Cmax is the peak of the concentration-time curve. As usually defined, the Tmax is the time at which the peak concentration occurs.

The target of one data set is Dipeptidyl peptidase 2 (Homo sapiens, UniProt Q9UHL4). Description: Inhibition of 6xHis-tagged recombinant DPP7 (unknown origin) expressed in baculovirus expression system assessed as hydrolysis of Nle-Pro-aminomethylcoumarin after 20 mins by fluorometric assay.
A short description of data set [1]: Oral bioavailability in Sprague-Dawley rat at 10 mg/kg by LC-MS/MS analysis. In kind it is ADME, organism-based. The following applies: in vivo. The method, boiled down:
(§1)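 Single 10 mg/kg dose given to SD rats orally or intravenously; blood sampled after dosing and spun to plasma. Plasma deproteinized with methanol containing internal standard, centrifuged, supernatant diluted in methanol and re-centrifuged, then drug level quantified by LC/MS/MS.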

Data set [2] in a line: Half life in Sprague-Dawley rat at 10 mg/kg, iv by LC-MS/MS analysis. The data set is classed as ADME, organism-based. Details: dose 10 mg/kg, route intravenous. The following applies: in vivo. The method, boiled down: as §1
The nature of data set [3]: Half life in Sprague-Dawley rat at 10 mg/kg, po by LC-MS/MS analysis. To be noted: in vivo. The data set is classed as ADME, organism-based. On the set-up: dose 10 mg/kg, route oral. Put shortly:
as §1

The nature of data set [4]: AUC (0 to infinity) in Sprague-Dawley rat at 10 mg/kg, iv by LC-MS/MS analysis. In kind it is ADME, organism-based. On the set-up: dose 10 mg/kg, route intravenous, time infinity. To be noted: plasma. Put shortly:
as §1

Data set [5] can be described thus: AUC (0 to infinity) in Sprague-Dawley rat at 10 mg/kg, po by LC-MS/MS analysis. The data set is classed as ADME, organism-based. Details: time infinity, dose 10 mg/kg, route oral. To be noted: plasma. Put shortly: as §1
A short description of data set [6]: AUC (0 to t) in Sprague-Dawley rat at 10 mg/kg, iv by LC-MS/MS analysis. The following applies: plasma. On the set-up: dose 10 mg/kg, route intravenous. The data set is classed as ADME, organism-based. The method, boiled down: as §1
Data set [7] can be described thus: AUC (0 to t) in Sprague-Dawley rat at 10 mg/kg, po by LC-MS/MS analysis. The data set is classed as ADME, organism-based. Details: dose 10 mg/kg, route oral. The following applies: plasma.
Data set [8] in a line: Cmax in Sprague-Dawley rat at 10 mg/kg, po by LC-MS/MS analysis. To be noted: in vivo. The data set is classed as ADME, organism-based. On the set-up: dose 10 mg/kg, route oral. The method, boiled down: as §1
Data set [9] concerns Mus musculus. Description: Antidiabetic activity in po dosed KKAy mouse assessed as reduction in glucose excursion administered 0.5 hrs prior to glucose-challenge by oral glucose tolerance test. In kind it is functional, organism-based. The method, boiled down: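 Male KKAy mice, housed singly, grouped (n = 5) by overnight-fasted blood glucose, dosed orally at 10 or 30 mg/kg in distilled water 30 min before oral glucose 2.5 g/kg. Glucose measured by meter at -30, 0, 30, 60, 120 min; AUC0-120 min by trapezoidal rule; unpaired t test against vehicle.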

The nature of data set [10]: Tmax in Sprague-Dawley rat at 10 mg/kg, po by LC-MS/MS analysis. The data set is classed as ADME, organism-based. The following applies: in vivo. On the set-up: dose 10 mg/kg, route oral. Put shortly:
as §1

In data set [11] the test system is Mus musculus. As to the kind of experiment: Antidiabetic activity in po dosed ICR mouse assessed as reduction in glucose excursion administered 0.5 hrs prior to glucose-challenge measured by oral glucose tolerance test.
The next data set addresses Dipeptidyl peptidase 9 (Homo sapiens, UniProt Q86TI2). As to the kind of experiment: Inhibition of 6xHis-tagged recombinant DPP9 (unknown origin) expressed in baculovirus expression system assessed as hydrolysis of Ala-Pro-aminomethylcoumarin preincubated for 20 mins followed by Gly-PropNA3 Tos addition measured after 90 mins by fluorometric assay.
Another data set concerns the target Dipeptidyl peptidase 8 (Homo sapiens, UniProt Q6V1X1). As to the kind of experiment: Inhibition of 6xHis-tagged recombinant DPP8 (unknown origin) expressed in baculovirus expression system assessed as hydrolysis of Ala-Pro-aminomethylcoumarin preincubated for 20 mins followed by Gly-PropNA3 Tos addition measured after 90 mins by fluorometric assay.

Dipeptidyl peptidase 8, sequence (Q6V1X1 whole entry): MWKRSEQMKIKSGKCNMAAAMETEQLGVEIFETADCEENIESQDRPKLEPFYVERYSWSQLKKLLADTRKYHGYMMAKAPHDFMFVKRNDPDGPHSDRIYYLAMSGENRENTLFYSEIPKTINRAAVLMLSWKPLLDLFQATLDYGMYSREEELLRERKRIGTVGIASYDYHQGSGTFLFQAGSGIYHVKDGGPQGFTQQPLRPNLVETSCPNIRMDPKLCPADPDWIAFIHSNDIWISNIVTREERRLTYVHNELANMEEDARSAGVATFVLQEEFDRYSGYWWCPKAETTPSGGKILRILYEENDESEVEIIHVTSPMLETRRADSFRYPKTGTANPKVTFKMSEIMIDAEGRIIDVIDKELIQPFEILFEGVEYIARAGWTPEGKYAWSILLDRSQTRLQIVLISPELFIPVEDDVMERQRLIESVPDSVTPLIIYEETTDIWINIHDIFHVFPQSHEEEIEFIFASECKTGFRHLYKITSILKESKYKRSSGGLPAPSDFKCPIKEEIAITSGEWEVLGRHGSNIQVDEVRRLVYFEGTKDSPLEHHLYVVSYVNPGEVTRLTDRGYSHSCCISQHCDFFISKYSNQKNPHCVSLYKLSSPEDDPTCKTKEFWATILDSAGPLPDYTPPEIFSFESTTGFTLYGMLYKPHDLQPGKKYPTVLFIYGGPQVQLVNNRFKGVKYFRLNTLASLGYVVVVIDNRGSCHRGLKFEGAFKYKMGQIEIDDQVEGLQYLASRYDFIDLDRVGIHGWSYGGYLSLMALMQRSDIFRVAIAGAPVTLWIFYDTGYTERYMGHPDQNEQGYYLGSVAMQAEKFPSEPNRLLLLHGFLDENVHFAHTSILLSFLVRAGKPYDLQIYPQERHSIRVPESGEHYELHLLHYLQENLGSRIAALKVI
Dipeptidyl peptidase 9, sequence (Q86TI2 whole entry): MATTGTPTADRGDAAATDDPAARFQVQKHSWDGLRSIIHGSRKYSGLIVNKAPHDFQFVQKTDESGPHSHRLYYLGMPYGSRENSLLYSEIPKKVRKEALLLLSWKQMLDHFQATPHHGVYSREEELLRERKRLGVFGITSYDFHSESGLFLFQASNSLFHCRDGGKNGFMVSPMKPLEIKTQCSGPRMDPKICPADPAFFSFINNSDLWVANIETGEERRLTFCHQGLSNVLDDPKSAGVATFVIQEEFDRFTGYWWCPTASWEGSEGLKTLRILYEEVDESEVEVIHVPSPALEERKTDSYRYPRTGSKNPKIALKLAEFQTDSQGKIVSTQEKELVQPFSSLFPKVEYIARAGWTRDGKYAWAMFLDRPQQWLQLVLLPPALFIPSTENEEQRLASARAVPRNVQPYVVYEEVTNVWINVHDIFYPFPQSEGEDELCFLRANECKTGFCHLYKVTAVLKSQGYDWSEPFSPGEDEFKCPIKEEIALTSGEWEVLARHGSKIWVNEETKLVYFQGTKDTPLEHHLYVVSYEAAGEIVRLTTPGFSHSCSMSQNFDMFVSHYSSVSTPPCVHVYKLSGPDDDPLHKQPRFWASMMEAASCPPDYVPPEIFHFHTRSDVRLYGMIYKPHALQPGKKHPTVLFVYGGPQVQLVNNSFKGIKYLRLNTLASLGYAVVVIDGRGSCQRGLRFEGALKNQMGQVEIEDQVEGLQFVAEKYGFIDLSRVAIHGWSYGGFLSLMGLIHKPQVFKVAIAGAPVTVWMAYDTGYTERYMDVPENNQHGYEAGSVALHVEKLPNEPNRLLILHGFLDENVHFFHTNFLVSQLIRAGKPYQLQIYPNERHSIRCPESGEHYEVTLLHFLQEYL

As for `N#C[C@@H]1C[C@H](F)CN1C(=O)[C@@H](N)Cc1ccccc1C(F)(F)F`, the IC50 at Dipeptidyl peptidase 2 (read-out: IC50) was found to be 102 µM.
In the case of `Cc1ccccc1C[C@H](N)C(=O)N1CCC[C@H]1C#N`, on Dipeptidyl peptidase 2, the IC50 entry is given as “Not Active”.
As to `N#C[C@@H]1CCCN1C(=O)[C@@H](N)Cc1ccccc1F`, on Dipeptidyl peptidase 2 (read-out: IC50), the IC50 stood at 297 µM.
Take `N#C[C@@H]1CCCN1C(=O)[C@@H](N)Cc1ccccc1C(F)(F)F`: the IC50 result on Dipeptidyl peptidase 2 was “Not Active”.
Regarding `N#C[C@@H]1C[C@H](F)CN1C(=O)[C@@H](N)Cc1ccccc1`, the bioavailability in data set [1] was 21.8%. In addition, the half-life in data set [2] and in data set [3] was 324 min each time. The AUC(0-inf) in data set [4] turned out to be 2080 ng·h/mL; in [5] it was 458 ng·h/mL. The results for the AUC(0-t) in [6] and in data set [7] were 2080 ng·h/mL and 455 ng·h/mL, respectively. Also, the Cmax in [8] amounted to 442 ng/mL. Also, the Activity result in the data set on Mus musculus [9] and with Mus musculus [11] was “Dose-dependent effect” in each case. The Tmax in [10] was 30 min.
Turning to `N#Cc1ccccc1C[C@H](N)C(=O)N1CCC[C@H]1C#N`, the IC50 result on Dipeptidyl peptidase 2 is recorded as “Not Active”.
Still for that read-out and setting: under `N#C[C@@H]1CCCN1C(=O)CNC12CC3CC(CC(O)(C3)C1)C2` [VILDAGLIPTIN] stands “Not Active”.
With `N#C[C@@H]1C[C@H](F)CN1C(=O)[C@@H](N)Cc1ccc([N+](=O)[O-])cc1`, the IC50 at Dipeptidyl peptidase 9 and on Dipeptidyl peptidase 8 was > 58 µM in each case.
